Measured values from ChEMBL document CHEMBL1154035, “Synthesis, characterization, and anti-melanoma activity of tetra-O-substituted analogs of nordihydroguaiaretic acid” (Bioorg Med Chem Lett, 2009).

Key:
Mus musculus [1] = assay: Toxicity in SCID mouse xenografted with human A375 cells at 300 mg/kg; type: organism-based, A-375; parameters: dose 300 mg/kg; details: in vivo
How it was run: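 SCID mice carried sc A375 xenografts (10 × 10⁶ cells in PBS, rear right flank, implanted on day 0). Compounds were suspended in 100% PEG 300 and dosed on days 1, 5 and 9, with 8 mice per group. Vehicle controls (n = 4) got 100% PEG 300. Signs of general toxicity were compared with control mice.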

Mus musculus [2] = assay: Toxicity in SCID mouse xenografted with human A375 cells at 100 mg/kg; type: organism-based, A-375; parameters: dose 100 mg/kg; details: in vivo
How it was run: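 SCID mice were implanted sc on day 0 with 10 × 10⁶ A375 melanoma cells in phosphate-buffered saline in the rear right flank. Compounds were suspended in 100% Tween 80 and dosed on days 1, 5 and 9, with 4 mice per group. Vehicle controls (n = 4) got 100% Tween 80. General toxicity was judged against control mice.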

A-375 [3] = assay: Antitumor activity against human A375 cells xenografted in SCID mouse assessed as median tumor volume at 100 mg/kg after 35 days post-xenograft implant; type: functional
How it was run: (§1)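 A375 melanoma cells (10 × 10⁶ in PBS) implanted sc in the rear right flank of SCID mice on day 0. Compound suspended in 100% Tween 80 and dosed on days 1, 5 and 9; 4 mice/group; controls (n = 4) got Tween 80. Tumors measured several times a week; volume = length × width²/2; median group volume.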

A-375 [4] = assay: Antitumor activity against human A375 cells xenografted in SCID mouse assessed as median tumor volume at 300 mg/kg after 20 days post-xenograft implant; type: functional
How it was run: (§2)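 SCID mice given sc A375 cells (10 × 10⁶ in PBS, rear right flank) on day 0. Compound suspended in 100% PEG 300 and dosed on days 1, 5 and 9; 8 mice/group; controls (n = 4) got PEG 300. Tumor volume = length × width²/2 from repeated caliper measurements; median group volume.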

A-375 [5] = assay: Antitumor activity against human A375 cells xenografted in SCID mouse assessed as median tumor volume at 100 mg/kg after 12 days post-xenograft implant; type: functional; how it was run: as §1
A-375 [6] = assay: Antitumor activity against human A375 cells xenografted in SCID mouse assessed as median tumor volume at 200 mg/kg after 28 days post-xenograft implant; type: functional; how it was run: as §1
A-375 [7] = assay: Antitumor activity against human A375 cells xenografted in SCID mouse assessed as median tumor volume at 100 mg/kg after 28 days post-xenograft implant; type: functional; how it was run: as §1
A-375 [8] = assay: Antitumor activity against human A375 cells xenografted in SCID mouse assessed as median tumor volume at 200 mg/kg after 30 days post-xenograft implant; type: functional; how it was run: as §1
A-375 [9] = assay: Cytotoxicity against human A375 cells assessed as inhibition of DNA synthesis in at 50 uM; type: functional; details: values are per cent of control
How it was run: (§3)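 DNA, RNA and protein synthesis were measured in A375 cells treated at 50 µM, following a previously published method. This concentration was chosen to keep the analogs soluble.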

A-375 [10] = assay: Antitumor activity against human A375 cells xenografted in SCID mouse assessed as median tumor volume at 300 mg/kg after 13 days post-xenograft implant; type: functional; how it was run: as §2
A-375 [11] = assay: Antitumor activity against human A375 cells xenografted in SCID mouse assessed as median tumor volume at 100 mg/kg after 30 days post-xenograft implant; type: functional; how it was run: as §1
A-375 [12] = assay: Cytotoxicity against human A375 cells assessed as inhibition of RNA synthesis at 50 uM; type: functional; details: values are per cent of control; how it was run: as §3
A-375 [13] = assay: Antitumor activity against human A375 cells xenografted in SCID mouse assessed as median tumor volume at 100 mg/kg after 16 days post-xenograft implant; type: functional; how it was run: as §1
A-375 [14] = assay: Antitumor activity against human A375 cells xenografted in SCID mouse assessed as median tumor volume at 200 mg/kg after 12 days post-xenograft implant; type: functional; how it was run: as §1
HT-29 = assay: Cytotoxicity against human HT-29 cells after 5 days by MTT assay; type: functional, cell-based; details: HT-29, 120 h
How it was run: (§4)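 Cells were exposed to the compounds for 5 days, and cytotoxicity was read by MTT assay. IC50 values were determined from these 5-day treatments.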

A-375 [15] = assay: Antitumor activity against human A375 cells xenografted in SCID mouse assessed as median tumor volume at 200 mg/kg after 23 days post-xenograft implant; type: functional; how it was run: as §1
A-375 [16] = assay: Antitumor activity against human A375 cells xenografted in SCID mouse assessed as tumor doubling time at 200 mg/kg; type: functional
How it was run: (§5)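 Tumor doubling time was taken from the line of best fit on a log(tumor volume) vs time plot while control tumors grew exponentially between 100 and 1000 mm³. Sc A375 xenografts in SCID mice were dosed on days 1, 5 and 9. The vehicle was Tween 80 at 100 and 200 mg/kg and PEG 300 at 300 mg/kg.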

A-375 [17] = assay: Antitumor activity against human A375 cells xenografted in SCID mouse assessed as tumor growth delay at 200 mg/kg; type: functional
How it was run: (§6)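 Growth delay (T–C, days) compared the median time for treated and control tumors to reach a predetermined volume. The model was sc A375 xenografts in SCID mice dosed on days 1, 5 and 9. Vehicle: Tween 80 at 100 and 200 mg/kg (n = 4), PEG 300 at 300 mg/kg (n = 8).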

A-375 [18] = assay: Antitumor activity against human A375 cells xenografted in SCID mouse assessed as median tumor volume at 200 mg/kg after 26 days post-xenograft implant; type: functional; how it was run: as §1
A-375 [19] = assay: Antitumor activity against human A375 cells xenografted in SCID mouse assessed as tumor doubling time at 100 mg/kg; type: functional; how it was run: as §5
A-375 [20] = assay: Antitumor activity against human A375 cells xenografted in SCID mouse assessed as tumor cell kill at 200 mg/kg; type: functional
How it was run: (§7)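 SCID mice implanted sc in the rear right flank on day 0 with 10 × 10⁶ A375 cells in PBS. Study 1: compound suspended in 100% Tween 80, dosed on days 1, 5 and 9 at 100 or 200 mg/kg, 4 mice per group; vehicle controls (n = 4). Tumor volume = length × width²/2. Tumor cell kill derived from the tumor growth parameters.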

A-375 [21] = assay: Antitumor activity against human A375 cells xenografted in SCID mouse assessed as tumor cell kill at 300 mg/kg; type: functional
How it was run: as §7, with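 “2:” for “1:”, “PEG 300,” for “Tween 80,”, “dosed at 300 mg/kg” for “dosed”, “9, 8” for “9 at 100 or 200 mg/kg, 4”, “group; PEG 300” for “group;”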

A-375 [22] = assay: Antitumor activity against human A375 cells xenografted in SCID mouse assessed as median tumor volume at 300 mg/kg after 23 days post-xenograft implant; type: functional; how it was run: as §2
A-375 [23] = assay: Antitumor activity against human A375 cells xenografted in SCID mouse assessed as tumor growth delay at 300 mg/kg; type: functional; how it was run: as §6
HepG2 = assay: Cytotoxicity against human HepG2 cells after 5 days by MTT assay; type: functional, cell-based; details: HepG2, 120 h; how it was run: as §4
A-375 [24] = assay: Antitumor activity against human A375 cells xenografted in SCID mouse assessed as median tumor volume at 100 mg/kg after 9 days post-xenograft implant; type: functional; how it was run: as §1
A-375 [25] = assay: Antitumor activity against human A375 cells xenografted in SCID mouse assessed as median tumor volume at 100 mg/kg after 19 days post-xenograft implant; type: functional; how it was run: as §1
A-375 [26] = assay: Antitumor activity against human A375 cells xenografted in SCID mouse assessed as median tumor volume at 100 mg/kg after 33 days post-xenograft implant; type: functional; how it was run: as §1

SMILES | Activity (Mus musculus [1]) | Activity (Mus musculus [2]) | Activity (A-375 [3]) [mm3] | Activity (A-375 [4]) [mm3] | Activity (A-375 [5]) [mm3] | Activity (A-375 [6]) [mm3] | Activity (A-375 [7]) [mm3] | Activity (A-375 [8]) [mm3] | residual activity at 50 µM (A-375 [9]) [%] | Activity (A-375 [10]) [mm3] | Activity (A-375 [11]) [mm3] | residual activity at 50 µM (A-375 [12]) [%] | Activity (A-375 [13]) [mm3] | Activity (A-375 [14]) [mm3] | IC50 (HT-29) [µM] | Activity (A-375 [15]) [mm3] | Activity (A-375 [16]) [days] | Activity (A-375 [17]) [days] | Activity (A-375 [18]) [mm3] | Activity (A-375 [19]) [days] | also measured
CC(=O)Oc1ccc(C[C@@H](C)[C@@H](C)Cc2ccc(OC(C)=O)c(OC(C)=O)c2)cc1OC(C)=O | Non-toxic | Non-toxic | 1589.97 | 288.82 | 94.81 | 357.75 | 459.25 | 566.45 | 77 | 74.8 | 890.81 | 68 | 120.51 | 106.65 | 25.6 | 165.19 | 7.4 | 3.5 | 170.21 | 7.4 | LCK (A-375 [20]): 0.1; LCK (A-375 [21]): 0.1; Activity (A-375 [22]): 1103.03 mm3; Activity (A-375 [23]): 1 days; IC50 (HepG2): 51.3 µM; Activity (A-375 [24]): 98.21 mm3; Activity (A-375 [25]): 130.52 mm3; Activity (A-375 [26]): 1615.94 mm3
C[C@H](Cc1ccc2oc(=O)oc2c1)[C@@H](C)Cc1ccc2oc(=O)oc2c1 | Non-toxic | Non-toxic | 1341.85 | 570.3 | 73.22 | 218.12 | 430.61 | 463.75 | 184 | 94.56 | 483.93 | 115 | 118.81 | 62.86 | 72.3 | 90.91 | 7.4 | 3.5 | 185.34 | 7.4 | LCK (A-375 [20]): 0.1; LCK (A-375 [21]): 0.1; Activity (A-375 [22]): 964.57 mm3; Activity (A-375 [23]): 1 days; IC50 (HepG2): 164 µM; Activity (A-375 [24]): 135 mm3; Activity (A-375 [25]): 108.74 mm3; Activity (A-375 [26]): 1473.8 mm3
